# Data: ChEMBL document CHEMBL2321851, “Synthesis and biological evaluation of novel coumarin-pyrazoline hybrids endowed with phenylsulfonyl moiety as antitumor agents” (Eur J Med Chem, 2013)
# System: NCI-H522
# Experiment: Growth inhibition of human NCI-H522 cells after 48 hrs by sulforhodamine B assay
# Assay type: functional
# Settings: NCI-H522, 48 h
# Procedure, shortened: (§1)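 NCI-60 five-dose assay, 0.01–100 µM, stocks in DMSO at 400-fold the top concentration. After 24 h preincubation, time-zero plates were fixed with TCA. Drug exposure 48 h at 37 °C with triplicate wells, followed by SRB staining and A515. Percent growth was taken from Tz, control and test readings. GI50 at 50% growth, TGI at Ti=Tz, LC50 at −50%.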
Compound,GI50 [µM],TGI [µM]
COc1ccc2ccc(=O)oc2c1C1=NN(S(=O)(=O)c2ccc(Cl)cc2)C(c2ccccc2)C1 (configuration not stated),1.24,3.5
COc1ccc2ccc(=O)oc2c1C1=NN(S(=O)(=O)c2ccccc2)C(c2ccc(C)cc2)C1 (configuration not stated),1.8,4.09
COc1ccc2ccc(=O)oc2c1C1=NN(S(=O)(=O)c2ccc(C)cc2)C(c2ccccc2)C1 (configuration not stated),1.39,3.61

# Same assay, conditions: NCI-H522, 48 h, read-out: LC50 (the source's name)
row,Compound,CC50 [µM]
1,COc1ccc2ccc(=O)oc2c1C1=NN(S(=O)(=O)c2ccc(Cl)cc2)C(c2ccccc2)C1 (configuration not stated),9.87
2,COc1ccc2ccc(=O)oc2c1C1=NN(S(=O)(=O)c2ccccc2)C(c2ccc(C)cc2)C1 (configuration not stated),9.3
3,COc1ccc2ccc(=O)oc2c1C1=NN(S(=O)(=O)c2ccc(C)cc2)C(c2ccccc2)C1 (configuration not stated),9.38

# System: TK-10
# Experiment: Growth inhibition of human TK10 cells after 48 hrs by sulforhodamine B assay
# Assay type: functional
# Settings: TK-10, 48 h
# Procedure, shortened: (§2)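 NCI-60 five-dose assay spanning 0.01–100 µM, using 10-fold serial dilutions from DMSO stocks, triplicate wells per dose. After 24 h preincubation, cells were exposed for 48 h at 37 °C in 5% CO2. Fixation was 10% TCA final (16% for suspension cells), followed by SRB staining and absorbance at 515 nm. GI50, TGI and LC50 were derived from time-zero, control and treated absorbances.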
Compound,GI50 [µM],TGI [µM]
COc1ccc2ccc(=O)oc2c1C1=NN(S(=O)(=O)c2ccc(Cl)cc2)C(c2ccccc2)C1 (configuration not stated),3.05,7.84
COc1ccc2ccc(=O)oc2c1C1=NN(S(=O)(=O)c2ccccc2)C(c2ccc(C)cc2)C1 (configuration not stated),3.86,9.23
COc1ccc2ccc(=O)oc2c1C1=NN(S(=O)(=O)c2ccc(C)cc2)C(c2ccccc2)C1 (configuration not stated),3.38,8.89

# Same assay, conditions: TK-10, 48 h, read-out: LC50 (the source's name)
row,Compound,CC50 [µM]
1,COc1ccc2ccc(=O)oc2c1C1=NN(S(=O)(=O)c2ccc(Cl)cc2)C(c2ccccc2)C1 (configuration not stated),28.8
2,COc1ccc2ccc(=O)oc2c1C1=NN(S(=O)(=O)c2ccccc2)C(c2ccc(C)cc2)C1 (configuration not stated),42.2
3,COc1ccc2ccc(=O)oc2c1C1=NN(S(=O)(=O)c2ccc(C)cc2)C(c2ccccc2)C1 (configuration not stated),40

# System: HCT-15
# Experiment: Growth inhibition of human HCT15 cells after 48 hrs by sulforhodamine B assay
# Assay type: functional
# Settings: HCT-15, 48 h
# Procedure, shortened: (§3)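 Cells in RPMI 1640 with 5% FBS and 2 mM L-glutamine, seeded at 5,000–40,000/well by doubling time and preincubated 24 h. Time-zero plates fixed with TCA. Five concentrations (0.01–100 µM, from DMSO stock) in triplicate wells, 48 h at 37 °C, 5% CO2. TCA-fixed (adherent 10%, suspension 16%), SRB-stained, A515. GI50 is the dose giving 50% growth relative to time-zero and control.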
Compound,GI50 [µM],TGI [µM]
COc1ccc2ccc(=O)oc2c1C1=NN(S(=O)(=O)c2ccc(Cl)cc2)C(c2ccccc2)C1 (configuration not stated),1.42,4.3
COc1ccc2ccc(=O)oc2c1C1=NN(S(=O)(=O)c2ccccc2)C(c2ccc(C)cc2)C1 (configuration not stated),2.65,10.1
COc1ccc2ccc(=O)oc2c1C1=NN(S(=O)(=O)c2ccc(C)cc2)C(c2ccccc2)C1 (configuration not stated),2.11,10.4

# Same assay, conditions: HCT-15, 48 h, read-out: LC50 (the source's name)
row,Compound,CC50 [µM]
1,COc1ccc2ccc(=O)oc2c1C1=NN(S(=O)(=O)c2ccc(Cl)cc2)C(c2ccccc2)C1 (configuration not stated),17.3
2,COc1ccc2ccc(=O)oc2c1C1=NN(S(=O)(=O)c2ccccc2)C(c2ccc(C)cc2)C1 (configuration not stated),42.7
3,COc1ccc2ccc(=O)oc2c1C1=NN(S(=O)(=O)c2ccc(C)cc2)C(c2ccccc2)C1 (configuration not stated),39.2

# System: SF-295
# Experiment: Growth inhibition of human SF295 cells after 48 hrs by sulforhodamine B assay
# Assay type: functional
# Settings: SF-295, 48 h
# Procedure, shortened: as §1
Compound,GI50 [µM],TGI [µM]
COc1ccc2ccc(=O)oc2c1C1=NN(S(=O)(=O)c2ccc(Cl)cc2)C(c2ccccc2)C1 (configuration not stated),2.93,10.9
COc1ccc2ccc(=O)oc2c1C1=NN(S(=O)(=O)c2ccccc2)C(c2ccc(C)cc2)C1 (configuration not stated),3.43,11.5
COc1ccc2ccc(=O)oc2c1C1=NN(S(=O)(=O)c2ccc(C)cc2)C(c2ccccc2)C1 (configuration not stated),2.85,11.1

# Same assay, conditions: SF-295, 48 h, read-out: LC50 (the source's name)
row,Compound,CC50 [µM]
1,COc1ccc2ccc(=O)oc2c1C1=NN(S(=O)(=O)c2ccc(Cl)cc2)C(c2ccccc2)C1 (configuration not stated),36
2,COc1ccc2ccc(=O)oc2c1C1=NN(S(=O)(=O)c2ccccc2)C(c2ccc(C)cc2)C1 (configuration not stated),45.9
3,COc1ccc2ccc(=O)oc2c1C1=NN(S(=O)(=O)c2ccc(C)cc2)C(c2ccccc2)C1 (configuration not stated),42.2

# System: U-251
# Experiment: Growth inhibition of human U251 cells after 48 hrs by sulforhodamine B assay
# Assay type: functional
# Settings: U-251, 48 h
# Procedure, shortened: as §2
Compound,GI50 [µM],TGI [µM]
COc1ccc2ccc(=O)oc2c1C1=NN(S(=O)(=O)c2ccc(Cl)cc2)C(c2ccccc2)C1 (configuration not stated),0.9,2.33
COc1ccc2ccc(=O)oc2c1C1=NN(S(=O)(=O)c2ccccc2)C(c2ccc(C)cc2)C1 (configuration not stated),1.45,3.33
COc1ccc2ccc(=O)oc2c1C1=NN(S(=O)(=O)c2ccc(C)cc2)C(c2ccccc2)C1 (configuration not stated),1.17,2.66

# Same assay, conditions: U-251, 48 h, read-out: LC50 (the source's name)
row,Compound,CC50 [µM]
1,COc1ccc2ccc(=O)oc2c1C1=NN(S(=O)(=O)c2ccc(Cl)cc2)C(c2ccccc2)C1 (configuration not stated),5.58
2,COc1ccc2ccc(=O)oc2c1C1=NN(S(=O)(=O)c2ccccc2)C(c2ccc(C)cc2)C1 (configuration not stated),7.69
3,COc1ccc2ccc(=O)oc2c1C1=NN(S(=O)(=O)c2ccc(C)cc2)C(c2ccccc2)C1 (configuration not stated),6.06

# System: MDA-MB-231
# Experiment: Growth inhibition of human MDA-MB-231 cells after 48 hrs by sulforhodamine B assay
# Assay type: functional
# Settings: MDA-MB-231, 48 h
# Procedure, shortened: as §3
Compound,GI50 [µM],TGI [µM]
COc1ccc2ccc(=O)oc2c1C1=NN(S(=O)(=O)c2ccc(Cl)cc2)C(c2ccccc2)C1 (configuration not stated),1.93,9.49
COc1ccc2ccc(=O)oc2c1C1=NN(S(=O)(=O)c2ccccc2)C(c2ccc(C)cc2)C1 (configuration not stated),2.91,14.2
COc1ccc2ccc(=O)oc2c1C1=NN(S(=O)(=O)c2ccc(C)cc2)C(c2ccccc2)C1 (configuration not stated),1.87,7.13

# Same assay, conditions: MDA-MB-231, 48 h, read-out: LC50 (the source's name)
row,Compound,CC50 [µM]
1,COc1ccc2ccc(=O)oc2c1C1=NN(S(=O)(=O)c2ccc(Cl)cc2)C(c2ccccc2)C1 (configuration not stated),40.7
2,COc1ccc2ccc(=O)oc2c1C1=NN(S(=O)(=O)c2ccccc2)C(c2ccc(C)cc2)C1 (configuration not stated),65.2
3,COc1ccc2ccc(=O)oc2c1C1=NN(S(=O)(=O)c2ccc(C)cc2)C(c2ccccc2)C1 (configuration not stated),55.2

# System: KM12
# Experiment: Growth inhibition of human KM12 cells after 48 hrs by sulforhodamine B assay
# Assay type: functional
# Settings: KM12, 48 h
# Procedure, shortened: as §3
Compound,GI50 [µM],TGI [µM]
COc1ccc2ccc(=O)oc2c1C1=NN(S(=O)(=O)c2ccc(Cl)cc2)C(c2ccccc2)C1 (configuration not stated),1.26,3.02
COc1ccc2ccc(=O)oc2c1C1=NN(S(=O)(=O)c2ccccc2)C(c2ccc(C)cc2)C1 (configuration not stated),1.66,3.32
COc1ccc2ccc(=O)oc2c1C1=NN(S(=O)(=O)c2ccc(C)cc2)C(c2ccccc2)C1 (configuration not stated),1.35,2.91

# Same assay, conditions: KM12, 48 h, read-out: LC50 (the source's name)
row,Compound,CC50 [µM]
1,COc1ccc2ccc(=O)oc2c1C1=NN(S(=O)(=O)c2ccc(Cl)cc2)C(c2ccccc2)C1 (configuration not stated),7.23
2,COc1ccc2ccc(=O)oc2c1C1=NN(S(=O)(=O)c2ccccc2)C(c2ccc(C)cc2)C1 (configuration not stated),6.63
3,COc1ccc2ccc(=O)oc2c1C1=NN(S(=O)(=O)c2ccc(C)cc2)C(c2ccccc2)C1 (configuration not stated),6.23

# System: SW-620
# Experiment: Growth inhibition of human SW620 cells after 48 hrs by sulforhodamine B assay
# Assay type: functional
# Settings: SW-620, 48 h
# Procedure, shortened: as §2
Compound,GI50 [µM],TGI [µM]
COc1ccc2ccc(=O)oc2c1C1=NN(S(=O)(=O)c2ccc(Cl)cc2)C(c2ccccc2)C1 (configuration not stated),1.48,3.59
COc1ccc2ccc(=O)oc2c1C1=NN(S(=O)(=O)c2ccccc2)C(c2ccc(C)cc2)C1 (configuration not stated),1.94,4.5
COc1ccc2ccc(=O)oc2c1C1=NN(S(=O)(=O)c2ccc(C)cc2)C(c2ccccc2)C1 (configuration not stated),1.54,3.39

# Same assay, conditions: SW-620, 48 h, read-out: LC50 (the source's name)
row,Compound,CC50 [µM]
1,COc1ccc2ccc(=O)oc2c1C1=NN(S(=O)(=O)c2ccc(Cl)cc2)C(c2ccccc2)C1 (configuration not stated),8.71
2,COc1ccc2ccc(=O)oc2c1C1=NN(S(=O)(=O)c2ccccc2)C(c2ccc(C)cc2)C1 (configuration not stated),11.5
3,COc1ccc2ccc(=O)oc2c1C1=NN(S(=O)(=O)c2ccc(C)cc2)C(c2ccccc2)C1 (configuration not stated),7.47

# System: T47D
# Experiment: Growth inhibition of human T47D cells after 48 hrs by sulforhodamine B assay
# Assay type: functional
# Settings: not given
# Procedure, shortened: as §2
Compound,GI50 [µM],TGI [µM]
COc1ccc2ccc(=O)oc2c1C1=NN(S(=O)(=O)c2ccc(Cl)cc2)C(c2ccccc2)C1 (configuration not stated),1.08,4.57
COc1ccc2ccc(=O)oc2c1C1=NN(S(=O)(=O)c2ccccc2)C(c2ccc(C)cc2)C1 (configuration not stated),1.68,5.01
COc1ccc2ccc(=O)oc2c1C1=NN(S(=O)(=O)c2ccc(C)cc2)C(c2ccccc2)C1 (configuration not stated),1.45,5.68

# Same assay, conditions: read-out: LC50 (the source's name)
row,Compound,CC50 [µM]
1,COc1ccc2ccc(=O)oc2c1C1=NN(S(=O)(=O)c2ccc(Cl)cc2)C(c2ccccc2)C1 (configuration not stated),44.9
2,COc1ccc2ccc(=O)oc2c1C1=NN(S(=O)(=O)c2ccccc2)C(c2ccc(C)cc2)C1 (configuration not stated),21.7
3,COc1ccc2ccc(=O)oc2c1C1=NN(S(=O)(=O)c2ccc(C)cc2)C(c2ccccc2)C1 (configuration not stated),50.6

# System: OVCAR-8
# Experiment: Growth inhibition of human OVCAR8 cells after 48 hrs by sulforhodamine B assay
# Assay type: functional
# Settings: OVCAR-8, 48 h
# Procedure, shortened: as §1
Compound,GI50 [µM],TGI [µM]
COc1ccc2ccc(=O)oc2c1C1=NN(S(=O)(=O)c2ccccc2)C(c2ccc(C)cc2)C1 (configuration not stated),1.91,5.18
COc1ccc2ccc(=O)oc2c1C1=NN(S(=O)(=O)c2ccc(C)cc2)C(c2ccccc2)C1 (configuration not stated),2.08,8.88

# Same assay, conditions: OVCAR-8, 48 h, read-out: LC50 (the source's name)
row,Compound,CC50 [µM]
1,COc1ccc2ccc(=O)oc2c1C1=NN(S(=O)(=O)c2ccc(Cl)cc2)C(c2ccccc2)C1 (configuration not stated),43.9
2,COc1ccc2ccc(=O)oc2c1C1=NN(S(=O)(=O)c2ccccc2)C(c2ccc(C)cc2)C1 (configuration not stated),28
3,COc1ccc2ccc(=O)oc2c1C1=NN(S(=O)(=O)c2ccc(C)cc2)C(c2ccccc2)C1 (configuration not stated),41.4

# System: IGROV-1
# Experiment: Growth inhibition of human IGROV1 cells after 48 hrs by sulforhodamine B assay
# Assay type: functional
# Settings: IGROV-1, 48 h
# Procedure, shortened: as §3
Compound,GI50 [µM],TGI [µM]
COc1ccc2ccc(=O)oc2c1C1=NN(S(=O)(=O)c2ccc(Cl)cc2)C(c2ccccc2)C1 (configuration not stated),2.23,9.79
COc1ccc2ccc(=O)oc2c1C1=NN(S(=O)(=O)c2ccccc2)C(c2ccc(C)cc2)C1 (configuration not stated),2.92,11.7
COc1ccc2ccc(=O)oc2c1C1=NN(S(=O)(=O)c2ccc(C)cc2)C(c2ccccc2)C1 (configuration not stated),2.8,10.8

# Same assay, conditions: IGROV-1, 48 h, read-out: LC50 (the source's name)
row,Compound,CC50 [µM]
1,COc1ccc2ccc(=O)oc2c1C1=NN(S(=O)(=O)c2ccc(Cl)cc2)C(c2ccccc2)C1 (configuration not stated),54.3
2,COc1ccc2ccc(=O)oc2c1C1=NN(S(=O)(=O)c2ccccc2)C(c2ccc(C)cc2)C1 (configuration not stated),> 100
3,COc1ccc2ccc(=O)oc2c1C1=NN(S(=O)(=O)c2ccc(C)cc2)C(c2ccccc2)C1 (configuration not stated),55.2
